Measurements: ChEMBL document CHEMBL1132947, “Synthesis and biological evaluation of 2'-carbamate-linked and 2'-carbonate-linked prodrugs of paclitaxel: selective activation by the tumor-associated protease plasmin” (J Med Chem, 2000)
In brackets after ≈: the same amount, converted by molar mass.

How the values were obtained:
Format in all cases: functional, cell-based
Conditions in all cases: Homo sapiens
[1] = system: WiDr; test: Cytotoxicity against WIDR Tumor cell line in SRB Cell viability test
Outline: (§1)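 Human tumor cell lines exposed to (pro)drug for 5 days; growth measured by microculture sulforhodamine B assay. ID50 = concentration giving 50% growth inhibition versus untreated control cultures, reported in ng/mL. Experiments run in quadruplicate and results averaged.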

[2] = system: MCF7; test: Cytotoxicity against MCF-7 Tumor cell line in SRB Cell viability test; outline: as §1
[3] = system: A498; test: Cytotoxicity against A498 Tumor cell line in SRB Cell viability test; outline: as §1
[4] = system: EVSA-T; test: Cytotoxicity against EVSA-T Tumor cell line in SRB Cell viability test; outline: as §1
[5] = system: NCI-H226; test: Cytotoxicity against H226 Tumor cell line in SRB Cell viability test; outline: as §1
[6] = system: IGROV-1; test: Cytotoxicity against IGROV Tumor cell line in SRB Cell viability test; outline: as §1
[7] = system: M19-MEL; test: Cytotoxicity against M19 Tumor cell line in SRB Cell viability test; outline: as §1

Row | SMILES | IC50 [1] [µg/mL] | IC50 [2] [µg/mL] | IC50 [3] [µg/mL] | IC50 [4] [µg/mL] | IC50 [5] [µg/mL] | IC50 [6] [µg/mL] | IC50 [7] [µg/mL]
1 | CC(=O)O[C@H]1C(=O)[C@@]2(C)[C@H]([C@H](OC(=O)c3ccccc3)[C@]3(O)CC(OC(=O)[C@H](OC(=O)OCc4ccc(NC(=O)[C@H](CCCCN)NC(=O)[C@H](CC(C)C)NC(=O)[C@H](N)C(C)C)cc4)C(NC(=O)c4ccccc4)c4ccccc4)C(C)=C1C3(C)C)[C@]1(OC(C)=O)CO[C@@H]1C[C@@H]2O.Cl.Cl (stereo not given in full) | 0.011 | 0.0092 | > 0.06 | 0.0093 | 0.016 | 0.027 | 0.02
2 | CC(=O)O[C@H]1C(=O)[C@@]2(C)[C@H]([C@H](OC(=O)c3ccccc3)[C@]3(O)CC(OC(=O)[C@H](OC(=O)N(C)CCN(C)C(=O)[C@H](CCCCN)NC(=O)[C@H](CC(C)C)NC(=O)[C@H](N)C(C)C)C(NC(=O)c4ccccc4)c4ccccc4)C(C)=C1C3(C)C)[C@]1(OC(C)=O)CO[C@@H]1C[C@@H]2O.Cl.Cl (stereo not given in full) | 0.011 | 0.0069 | 0.045 | 0.0052 | 0.025 | 0.026 | 0.024
3 | CC(=O)O[C@H]1C(=O)[C@@]2(C)[C@H]([C@H](OC(=O)c3ccccc3)[C@]3(O)CC(OC(=O)[C@H](OC(=O)N(C)CCN(C)C(=O)[C@H](CCCCN)NC(=O)[C@H](Cc4ccccc4)NC(=O)[C@@H](C)N)C(NC(=O)c4ccccc4)c4ccccc4)C(C)=C1C3(C)C)[C@]1(OC(C)=O)CO[C@@H]1C[C@@H]2O.Cl.Cl (stereo not given in full) | 0.01 | 0.0066 | 0.038 | 0.0072 | 0.021 | 0.011 | 0.017
4 | CC(=O)O[C@H]1C(=O)[C@@]2(C)[C@H]([C@H](OC(=O)c3ccccc3)[C@]3(O)CC(OC(=O)[C@H](OC(=O)NCCNC(=O)[C@H](CCCCN)NC(=O)[C@H](Cc4ccccc4)NC(=O)[C@@H](C)N)C(NC(=O)c4ccccc4)c4ccccc4)C(C)=C1C3(C)C)[C@]1(OC(C)=O)CO[C@@H]1C[C@@H]2O.Cl.Cl (stereo not given in full) | 0.013 | 0.016 | 0.04 | 0.011 | 0.041 | 0.019 | 0.045
5 | CC(=O)O[C@H]1C(=O)[C@@]2(C)[C@H]([C@H](OC(=O)c3ccccc3)[C@]3(O)C[C@H](OC(=O)[C@H](O)[C@@H](NC(=O)c4ccccc4)c4ccccc4)C(C)=C1C3(C)C)[C@]1(OC(C)=O)CO[C@@H]1C[C@@H]2O [PACLITAXEL] | < 0.003 | < 0.003 | < 0.003 | < 0.003 | < 0.003 | 0.01 (≈ 11.7 nM) | < 0.003
